The results in this text go back to ChEMBL document CHEMBL1147812 (J Med Chem, 2006).

In the experiment the target is Neuronal acetylcholine receptor; alpha4/beta2 (Rattus norvegicus, UniProt P09483+P12390). As to the kind of experiment: Inhibition of [3H]cytisine binding to alpha4beta2 nACHR in Wistar rat cerebral cortical membrane. A digest of the protocol: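 Male Wistar rat (150-250 g) cerebral cortex homogenized at 0-4 °C in 50 mM Tris HCl pH 7.4 with 120 mM NaCl, 5 mM KCl, 1 mM MgCl₂, 2.5 mM CaCl₂, then washed twice by centrifugation at 27 000g. Membranes incubated with test drug and 1 nM ³H-cytisine (final) for 90 min at 2 °C. Nonspecific binding defined with 100 µM (-)-nicotine. Bound label collected on GF/C filters and counted by liquid scintillation.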
Sequence of Neuronal acetylcholine receptor; alpha4/beta2 (P09483 whole entry): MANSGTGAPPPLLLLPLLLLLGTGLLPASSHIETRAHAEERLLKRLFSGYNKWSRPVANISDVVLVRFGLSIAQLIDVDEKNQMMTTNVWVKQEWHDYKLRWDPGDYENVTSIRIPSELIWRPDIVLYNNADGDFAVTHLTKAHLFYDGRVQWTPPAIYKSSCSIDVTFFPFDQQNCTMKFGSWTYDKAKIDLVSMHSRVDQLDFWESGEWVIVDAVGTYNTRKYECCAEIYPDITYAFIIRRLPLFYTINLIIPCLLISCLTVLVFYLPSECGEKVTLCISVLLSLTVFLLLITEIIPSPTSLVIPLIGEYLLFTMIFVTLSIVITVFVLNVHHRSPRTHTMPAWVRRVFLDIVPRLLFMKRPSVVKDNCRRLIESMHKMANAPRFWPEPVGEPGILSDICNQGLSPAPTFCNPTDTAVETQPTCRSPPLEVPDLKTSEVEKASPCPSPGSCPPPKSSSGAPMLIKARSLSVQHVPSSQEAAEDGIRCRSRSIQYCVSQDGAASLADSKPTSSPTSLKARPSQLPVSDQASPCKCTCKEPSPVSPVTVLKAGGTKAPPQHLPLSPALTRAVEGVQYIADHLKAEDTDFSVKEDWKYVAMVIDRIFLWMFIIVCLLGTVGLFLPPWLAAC
Sequence of Neuronal acetylcholine receptor; alpha4/beta2 (P12390 whole entry): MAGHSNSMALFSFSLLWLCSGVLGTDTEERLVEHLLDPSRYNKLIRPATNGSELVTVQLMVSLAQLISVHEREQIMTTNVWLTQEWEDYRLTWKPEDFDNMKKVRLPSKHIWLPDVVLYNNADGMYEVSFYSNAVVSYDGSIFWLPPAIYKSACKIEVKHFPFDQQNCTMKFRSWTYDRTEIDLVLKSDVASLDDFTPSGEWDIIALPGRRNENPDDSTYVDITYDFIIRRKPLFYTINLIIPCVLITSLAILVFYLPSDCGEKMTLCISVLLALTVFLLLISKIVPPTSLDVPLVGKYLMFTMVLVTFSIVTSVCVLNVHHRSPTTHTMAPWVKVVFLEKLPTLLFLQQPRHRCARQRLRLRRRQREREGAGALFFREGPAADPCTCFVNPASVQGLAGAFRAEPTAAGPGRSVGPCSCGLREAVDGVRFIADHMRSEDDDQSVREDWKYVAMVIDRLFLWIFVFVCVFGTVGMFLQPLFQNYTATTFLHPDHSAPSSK
In turn, `C=COc1cc(N2CCCNCC2)cnc1Br` returned an IC50 of 0.64 nM.
`Clc1cncc(N2CCCNCCC2)c1` had an IC50 of 2 nM.
The compound `Cc1ncc(N2CCNCC2)cc1Cl` had an IC50 of 520 nM.
`c1ncc(N2CCCNCC2)cc1C1CC1`: the half-maximal inhibitory concentration (IC50) worked out at 5.8 nM.
With `Oc1cc(N2CCCNCC2)cnc1I` the figure was 22 nM; with `Clc1cncc(OC2CCCNC2)c1` (racemic), 240 nM; with `C/C=C\Oc1cncc(N2CCCNCC2)c1`, 1.3 nM.
For `Clc1ncc(N2CCNCC2)cc1Br`, the IC50 worked out at 230 nM.
In turn, `C=COc1cc(N2CCCNCCC2)cnc1Br` showed an IC50 of 0.38 nM.
Compound `Clc1cc(N2CCCNCC2)cnc1Br` had an IC50 of 1.4 nM.
As for `Brc1ccc(N2CCNCC2)cn1`, the IC50 turned out to be 180 nM.
In the case of `c1cncc(N2CCCNCCC2)c1`, the IC50 stood at 0.9 nM.
The compound `C/C=C\Oc1cncc(N2C3CCNCC2CC3)c1` (racemic) gave an IC50 of 3.1 nM.
Turning to `Clc1ncc(N2CCCNCC2)cc1Br`, the IC50 was 1.4 nM.
`Brc1cncc(N2CCCNCCC2)c1`: the IC50 was determined as 2.8 nM.
Compound `COc1cncc(N2CCNCC2)c1` yielded a 50% inhibitory concentration (IC50) of 500 nM.
With `COc1cncc(N2C3CCNCC2CC3)c1` (racemic) the figure was 10 nM.
In turn, `C=COc1cncc(N2CCNCC2)c1` came in with an IC50 of 190 nM.
To `CCOc1cncc(N2CCC3CCC(C2)N3)c1` (racemic) belongs 6.5 nM; to `C#Cc1cncc(N2CCNCC2)c1`, 110 nM.
To `Brc1ccc(N2CCCNCCC2)cn1` belongs 0.45 nM; to `C/C=C\Oc1cncc(N2CCC3CCC(C2)N3)c1` (racemic), 1.9 nM.
